This note sets out measurements from ChEMBL document CHEMBL1156765, “Novel organic proteasome inhibitors identified by virtual and in vitro screening” (J Med Chem, 2010).

The structures appear in SMILES notation. pEC50, pIC50: −log10 of the molar value. Calls of active or inactive are those of the source. No cut-off for these calls is given here.

The species named for experiment [1] is Oryctolagus cuniculus. The experiment in a line: Inhibition of chymotrypsin-like activity of rabbit 20S proteasome at 50 uM at pH 8 after 15 mins. The method, boiled down:
(§1)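 Rabbit 20S proteasome held with inhibitor for 15 min at pH 8, 37 °C. The matching fluorogenic substrate was then added to read the remaining chymotrypsin-like, post-acid or trypsin-like activity. Results are reported as IC50, or as % inhibition at a single inhibitor concentration of 50 or 100 μM.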

Experiment [2] can be described thus: Inhibition of post-acid activity of rabbit 20S proteasome at pH 8 after 15 mins. On the set-up: species or system Oryctolagus cuniculus. To be noted: for pIC50: read-out: IC50. The method, boiled down:
as §1

Experiment [3] in a line: Inhibition of chymotrypsin-like activity of rabbit 20S proteasome at pH 8 after 15 mins. To be noted: for pIC50: read-out: IC50. Also noted: species or system Oryctolagus cuniculus. The method, boiled down:
as §1

The species entered for experiment [4] is Oryctolagus cuniculus. Description: Inhibition of post-acid activity of rabbit 20S proteasome at 100 uM at pH 8 after 15 mins. A digest of the protocol:
as §1

Experiment [5] is filed under the species Oryctolagus cuniculus. Description: Inhibition of trypsin-like activity of rabbit 20S proteasome at 50 uM at pH 8 after 15 mins. The method, boiled down:
as §1

The species entered for experiment [6] is Oryctolagus cuniculus. The experiment in a line: Inhibition of post-acid activity of rabbit 20S proteasome at 50 uM at pH 8 after 15 mins. The method, boiled down:
as §1

The subject of another experiment is HEK293. The experiment in a line: Cytotoxicity against human HEK293 cells after 48 hrs by XTT assay. The class given is functional, cell-based. Particulars: HEK293, 48 h. Background: Formazan colour is commonly taken as a measure of viable cells.
The species entered for experiment [7] is Oryctolagus cuniculus. Description: Inhibition of chymotrypsin-like activity of rabbit 20S proteasome at 100 uM at pH 8 after 15 mins. The method, boiled down: as §1
The species named for experiment [8] is Oryctolagus cuniculus. The experiment in a line: Inhibition of trypsin-like activity of rabbit 20S proteasome at 100 uM at pH 8 after 15 mins. The method, boiled down: as §1
The next experiment relates to HeLa. The experiment in a line: Cytotoxicity against human HeLa cells after 48 hrs by XTT assay. The class given is functional, cell-based.
Experiment [9] has as its target T1, Calpain-1 catalytic subunit (Homo sapiens) (UniProt P07384).
T1 sequence (whole entry): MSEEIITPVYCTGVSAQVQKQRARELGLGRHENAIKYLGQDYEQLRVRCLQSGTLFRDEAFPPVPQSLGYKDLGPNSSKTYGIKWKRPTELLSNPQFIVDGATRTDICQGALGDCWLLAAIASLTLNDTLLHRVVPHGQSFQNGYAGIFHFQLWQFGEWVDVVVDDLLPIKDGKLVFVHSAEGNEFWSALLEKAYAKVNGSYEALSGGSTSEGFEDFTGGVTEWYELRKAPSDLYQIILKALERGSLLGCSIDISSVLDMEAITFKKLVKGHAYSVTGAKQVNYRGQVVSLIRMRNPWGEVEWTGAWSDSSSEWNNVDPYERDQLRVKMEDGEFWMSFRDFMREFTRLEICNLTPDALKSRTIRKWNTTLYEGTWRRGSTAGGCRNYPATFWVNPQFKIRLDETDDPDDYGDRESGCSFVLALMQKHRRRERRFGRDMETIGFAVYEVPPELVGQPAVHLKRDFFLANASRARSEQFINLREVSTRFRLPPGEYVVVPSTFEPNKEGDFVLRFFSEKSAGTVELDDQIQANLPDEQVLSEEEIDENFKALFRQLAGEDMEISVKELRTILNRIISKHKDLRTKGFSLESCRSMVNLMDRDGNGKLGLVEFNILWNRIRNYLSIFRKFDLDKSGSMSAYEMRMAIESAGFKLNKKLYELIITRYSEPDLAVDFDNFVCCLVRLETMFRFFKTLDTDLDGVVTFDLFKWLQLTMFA
The experiment in a line: Inhibition of cytosolic calpain 1 at 50 uM at pH 7.2.

For experiment [10], the target named is T1, Calpain-1 catalytic subunit (Homo sapiens). Description: Inhibition of cytosolic calpain 1 at 100 uM at pH 7.2.
Experiment [11] is described as follows: Inhibition of trypsin-like activity of rabbit 20S proteasome at pH 8 after 15 mins. On the set-up: species or system Oryctolagus cuniculus. To be noted: for pIC50: read-out: IC50. A digest of the protocol:
as §1

The inhibition is the percentage by which the read-out fell short of the control. `COc1ccc(N2CCN(C(=O)COc3ccc(C(C)(C)C)cc3)CC2)c([N+](=O)[O-])c1` gave an inhibition in the experiment filed under Oryctolagus cuniculus [1] of 40%. Besides, the IC50 result in [2] was “Not Active”.
For the molecule `CCOc1ccc(-c2cc(C(=O)Nc3ccc(S(=O)(=O)NC(C)=O)cc3)c3ccccc3n2)cc1`, the IC50 entry in [3] is given as “Not Active”. Moreover, the inhibition in the experiment filed under Oryctolagus cuniculus [4] turned out to be 42%; in the experiment filed under Oryctolagus cuniculus [5], 45%.
The term pIC50 denotes the negative decadic logarithm of the IC50, by convention in mol/L. The pEC50 is −log10 of the EC50, conventionally taken in molar units. The low end stands for a high EC50, the high end for a low EC50. In the case of `Cc1ccc(-c2nnc(Nc3cccc(O)c3)c3ccccc23)cc1S(=O)(=O)NC(C)(C)C`, the pIC50 in [3] is 4.55. The inhibition in the experiment listed under Oryctolagus cuniculus [6] was 29%; in the experiment filed under Oryctolagus cuniculus [5], 44%. Further, the pEC50 with HEK293 was 4.98.
Take `COc1ccc(N2CCN(C(=S)Nc3ccc([N+](=O)[O-])cc3)CC2)cc1`: the pIC50 is 4.97 in experiment [3] and 5.05 in experiment [2]. The molecule also had a pEC50 in the experiment on HEK293 of 4.30.
On to `CCN(CC)S(=O)(=O)c1ccc(NC(=O)c2ccc(C(C)(C)C)cc2)cc1`, for which the inhibition in the experiment filed under Oryctolagus cuniculus [7] worked out at 87%. In addition, in experiment [2], the pIC50 is under 4.60.
On to `CCOC(=O)CNS(=O)(=O)c1cc(-c2nnc(Nc3cccc(O)c3)c3ccccc23)ccc1C`, for which the inhibition in the experiment filed under Oryctolagus cuniculus [1] is 35%; in the experiment listed under Oryctolagus cuniculus [8], 63%. For the same molecule, in experiment [2], the pIC50 was 4.41. Further, the pEC50 in the experiment with HEK293 is 4.86.
`COc1ccc(NC(=O)C23CC4CC(C2)CC(C(=O)Nc2ccc(OC)cc2)(C4)C3)cc1`: the pIC50 was 4.93 in experiment [3] and 4.91 in experiment [2].
In the case of `CC(=O)NS(=O)(=O)c1ccc(NC(=O)c2cc(-c3ccc(Cl)s3)nc3ccccc23)cc1`, the pEC50 with HeLa is 4.00; in the experiment with HEK293, 4.12.
Consider `CCCN(CCC)S(=O)(=O)c1ccc(NC(=O)c2ccc(C(C)(C)C)cc2)cc1`, for which the pIC50 in experiment [3] is 4.72; in experiment [2] it was 5.10. The outcome in experiment [9] and in [10] was inactive. For the same molecule, the figures for the pEC50 with HeLa and in the experiment on HEK293 were 5.05 and over 5.30, respectively.
In the case of `CCc1ccc(-c2cc(C(=O)Nc3ccc(S(=O)(=O)NC(C)=O)cc3)c3ccccc3n2)cc1`, in [3], the IC50 entry is “Not Active”. In the experiment listed under Oryctolagus cuniculus [4], this molecule returned an inhibition of 45%. Moreover, the pIC50 in experiment [11] was 4.59.
Consider `CC(C)(C)c1ccc(OCC(=O)N2CCN(c3ccc([N+](=O)[O-])cc3)CC2)c(Br)c1`, for which the IC50 result in [3] and in experiment [11] was “Not Active” each time. In addition, the inhibition in the experiment filed under Oryctolagus cuniculus [6] was determined as 49%.
For the molecule `Cc1ccccc1C(=O)Nc1ccc(S(=O)(=O)NCc2ccccc2)cc1`, the IC50 entry in [3] was “Not Active”. For the same molecule, the values for the inhibition in the experiment filed under Oryctolagus cuniculus [6] and in the experiment filed under Oryctolagus cuniculus [8] were 54% and 13%, respectively.
Turning to `C=CCN(CC=C)S(=O)(=O)c1ccc(NC(=O)c2ccc(C(C)(C)C)cc2)cc1`, the pIC50 in experiment [3] was 5.72; in experiment [2] it was 5.00; in experiment [11] it was 5.35. In addition, the outcome in [9] and in experiment [10] was inactive. Moreover, the pEC50 with HeLa was 4.91; with HEK293, 5.01.
As for `COc1ccc(NC(=O)C23CC4CC(C2)CC(c2ccc(C)cc2)(C4)C3)cc1`, the pIC50 is 4.58 in experiment [3] and 4.30 in experiment [2].
In the case of `O=C(Nc1ccc(S(=O)(=O)NCc2ccccc2)cc1)c1cc(-c2cccs2)nc2ccccc12`, the inhibition in the experiment filed under Oryctolagus cuniculus [1] is 70.1%. Moreover, the IC50 result in [2] is “Not Active”.
For `CC(C)(C)c1ccc(/C=C/C(=O)N2CCN(c3ccc([N+](=O)[O-])cc3)CC2)cc1`, the IC50 result in experiment [3] and in [11] was “Not Active” in each case. Moreover, the inhibition in the experiment filed under Oryctolagus cuniculus [6] stood at 52%.
For the molecule `CC(C)(C)c1ccc(C(=O)Nc2ccc(S(=O)(=O)N3CCCCCC3)cc2)cc1`, the pIC50 in experiment [3] is under 4.30. The same molecule displayed an inhibition in the experiment filed under Oryctolagus cuniculus [4] of 63%.
With `Cc1ccc(-c2nnc(Nc3cccc(O)c3)c3ccccc23)cc1S(=O)(=O)NC(C)(C)CO`, the pIC50 in experiment [3] is 4.45; in [2] it was 4.83; in experiment [11] it was 4.17.
With `Cc1ccc(-c2nnc(Nc3ccccc3)c3ccccc23)cc1S(=O)(=O)NCC1CCCO1` (stereo not drawn), the IC50 result in experiment [3] is on record as “Not Active”. In the experiment listed under Oryctolagus cuniculus [6], this molecule gave an inhibition of 52%.
